We go through six molecules from ChEMBL document CHEMBL1955790, “One pot synthesis and anticancer activity of dimeric phloroglucinols” (Bioorg Med Chem Lett, 2012).

Experiment [1] deals with Calu-1. Briefly: Cytotoxicity against human Calu1 cells after 48 hrs by WST-8 assay. The following applies: Calu-1, 48 h. It counts as functional, cell-based. The method in brief: (§1)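 ATCC cells kept in DMEM with 10% FBS, penicillin/streptomycin at 37 °C, 5% CO2. Seeded 5×10^3/well and left overnight, then exposed to a range of concentrations with DMSO vehicle (≤0.1%) as control. After 48 h, CCK-8 (WST-8) was added for 4 h at 37 °C and A450 read, corrected to 650 nm. Viability is % of DMSO control. IC50 was taken from log cytotoxicity curves.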

The test system of experiment [2] is NCI-H460. Briefly: Cytotoxicity against human NCI-H460 cells after 48 hrs by WST-8 assay. The note with it: NCI-H460, 48 h. It counts as functional, cell-based. The method in brief: as §1
Experiment [3] relates to HCT-116. Kind of experiment: Cytotoxicity against human HCT116 cells after 48 hrs by WST-8 assay. It counts as functional, cell-based. The following applies: HCT-116, 48 h. The method, boiled down: as §1
In the next experiment the test system is MCF-10A. Briefly: Cytotoxicity against human MCF10A cells after 48 hrs by WST-8 assay. It counts as cell-based. The method, boiled down: as §1
Experiment [4] relates to ACHN. Briefly: Growth inhibition of human ACHN cells at 10 uM after 48 hrs by WST-8 assay. It is filed as functional. The note with it: read-out: GI. The method, boiled down: (§2)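 ATCC cells kept in DMEM with 10% FBS and antibiotics at 37 °C, 5% CO2. Seeded 5×10^3/well, incubated overnight, then treated with compound for 48 h against a DMSO vehicle control (≤0.1%). CCK-8 (WST-8) reduction by live-cell dehydrogenases read at 450 nm (corrected 650 nm) after 4 h at 37 °C. Viable cells expressed as % of the DMSO control.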

The test system of experiment [5] is PANC-1. Kind of experiment: Growth inhibition of human PANC1 cells at 10 uM after 48 hrs by WST-8 assay. It counts as functional. The following applies: PANC-1, 48 h, read-out: GI. The method, boiled down: as §2
In experiment [6] the test system is Calu-1. Briefly: Growth inhibition of human Calu1 cells at 10 uM after 48 hrs by WST-8 assay. The following applies: Calu-1, 48 h, read-out: GI. It counts as functional. The method, boiled down:
as §2

Experiment [7] relates to NCI-H460. Kind of experiment: Growth inhibition of human NCI-H460 cells at 10 uM after 48 hrs by WST-8 assay. It is filed as functional. The following applies: NCI-H460, 48 h, read-out: GI. The method in brief: as §2
For experiment [8], the system named is HCT-116. Briefly: Growth inhibition of human HCT116 cells at 10 uM after 48 hrs by WST-8 assay. It is filed as functional. The note with it: HCT-116, 48 h, read-out: GI. The method in brief: as §2
The subject of experiment [9] is ACHN. Kind of experiment: Cytotoxicity against human ACHN cells after 48 hrs by WST-8 assay. It counts as functional, cell-based. The method, boiled down: as §1
The subject of experiment [10] is PANC-1. Briefly: Cytotoxicity against human PANC1 cells after 48 hrs by WST-8 assay. It counts as functional, cell-based. The note with it: PANC-1, 48 h. The method, boiled down:
as §1

With `CC(=O)c1c(O)c(C(C)=O)c(O)c(C(c2cccs2)c2c(O)c(C(C)=O)c(O)c(C(C)=O)c2O)c1O`, the IC50 in the experiment on Calu-1 [1] is 9.7 µM; in the experiment with NCI-H460 [2], 8.9 µM; in the experiment on HCT-116 [3], 9.9 µM; with MCF-10A it was greater than 30 µM; in the experiment on ACHN [9], 9.2 µM; in the experiment on PANC-1 [10] it was 9.4 µM. Also, the inhibition of growth at 10 µM in the experiment on ACHN [4] is 57%; with PANC-1 [5] it was 64%; with Calu-1 [6] it was 0%; with NCI-H460 [7] it was 54%; in the experiment with HCT-116 [8] it was 55%.

Consider `CC(C)CC(=O)c1c(O)c(C(=O)CC(C)C)c(O)c(C(c2cccs2)c2c(O)c(C(=O)CC(C)C)c(O)c(C(=O)CC(C)C)c2O)c1O`, for which the IC50 in the experiment with Calu-1 [1] was 8.9 µM; in the experiment on NCI-H460 [2], 9.1 µM; in the experiment on HCT-116 [3] it was 8.9 µM; in the experiment on MCF-10A, greater than 30 µM; with ACHN [9], greater than 10 µM; with PANC-1 [10], 8.5 µM. Further, the inhibition of growth at 10 µM turned out to be 50% with ACHN [4]; 60% in the experiment on PANC-1 [5]; 62% with Calu-1 [6]; 54% with NCI-H460 [7]; 57% in the experiment on HCT-116 [8].

Regarding `CC(C)CC(=O)c1c(O)c(C(=O)CC(C)C)c(O)c(C(c2ccc(C(F)(F)F)cc2C(F)(F)F)c2c(O)c(C(=O)CC(C)C)c(O)c(C(=O)CC(C)C)c2O)c1O`, the IC50 with Calu-1 [1] came to 8.5 µM; in the experiment with NCI-H460 [2], 8.6 µM; in the experiment on HCT-116 [3] it was 9.2 µM; with MCF-10A, 27.6 µM; in the experiment with ACHN [9] it was 8.8 µM; in the experiment with PANC-1 [10], 8.3 µM. For the same molecule, the inhibition of growth at 10 µM with ACHN [4] was determined as 57%; in the experiment with PANC-1 [5], 60%; in the experiment with Calu-1 [6], 65%; with NCI-H460 [7], 64%; in the experiment with HCT-116 [8], 61%.

Turning to `CC(C)CC(=O)c1c(O)c(C(=O)CC(C)C)c(O)c(C(c2ccc(-c3ccccc3)cc2)c2c(O)c(C(=O)CC(C)C)c(O)c(C(=O)CC(C)C)c2O)c1O`, the IC50 with Calu-1 [1] was 7.9 µM; in the experiment with NCI-H460 [2] it was 8.3 µM; in the experiment with HCT-116 [3] it was 8.6 µM; in the experiment on MCF-10A, greater than 26.3 µM; in the experiment with ACHN [9] it was 8.9 µM; in the experiment with PANC-1 [10] it was 9.1 µM. For the same molecule, the inhibition of growth at 10 µM was found to be 59% in the experiment with ACHN [4]; 54% in the experiment with PANC-1 [5]; 52% in the experiment on Calu-1 [6]; 54% with NCI-H460 [7]; 55% with HCT-116 [8].

With `CC(C)CC(=O)c1c(O)c(C(=O)CC(C)C)c(O)c(C(c2cc3ccccc3s2)c2c(O)c(C(=O)CC(C)C)c(O)c(C(=O)CC(C)C)c2O)c1O`, the IC50 in the experiment on Calu-1 [1] is 9.5 µM; with NCI-H460 [2] it was 9.7 µM; in the experiment on HCT-116 [3], 9.8 µM; in the experiment on MCF-10A, greater than 30 µM; in the experiment on ACHN [9] it was 9.9 µM; with PANC-1 [10], 9.8 µM. Further, the inhibition of growth at 10 µM with ACHN [4] came to 54%; in the experiment with PANC-1 [5], 59%; with Calu-1 [6], 54%; in the experiment with NCI-H460 [7] it was 54%; in the experiment with HCT-116 [8] it was 65%.

As to `CC(C)CC(=O)c1c(O)c(C(=O)CC(C)C)c(O)c(C(c2ccc3c(c2)OCO3)c2c(O)c(C(=O)CC(C)C)c(O)c(C(=O)CC(C)C)c2O)c1O`, the IC50 is 6.5 µM with Calu-1 [1]; 6.6 µM in the experiment with NCI-H460 [2]; 7.1 µM in the experiment with HCT-116 [3]; greater than 30 µM in the experiment with MCF-10A; 6.7 µM with ACHN [9]; 7.2 µM in the experiment on PANC-1 [10]. For the same molecule, the inhibition of growth at 10 µM in the experiment with ACHN [4] is 67%; in the experiment with PANC-1 [5], 69%; in the experiment on Calu-1 [6], 62%; in the experiment with NCI-H460 [7], 63%; in the experiment on HCT-116 [8] it was 60%.
